Bioassay records (PubChem BioAssay)
RBBP9 inh: human RBBP9 hydrolase inhibition | recombinant RBBP9, FP-Rh probe fluorescence polarization | inhibition, % at 7.94 µM | hit rate 0.2% among 220,000;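 active = inhibition above the campaign mean of all tested compounds plus 3 SD, cut at about 14% in these data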;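 note: plate controls were DMSO wells with RBBP9 for no effect and wells lacking RBBP9 protein for full effect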
Target sequence (O75884 whole entry, looked up): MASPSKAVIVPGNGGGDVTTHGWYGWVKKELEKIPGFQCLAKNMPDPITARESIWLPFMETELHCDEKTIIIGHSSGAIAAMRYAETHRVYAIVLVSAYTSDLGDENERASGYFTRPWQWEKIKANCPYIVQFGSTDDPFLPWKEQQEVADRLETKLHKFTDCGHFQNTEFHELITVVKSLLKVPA
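System: RBBP9 protein / Buffer or medium: Tris/NaCl buffer pH 8.0 with 0.1% Pluronic / Probe or stimulus: Serine-hydrolase probe FP-Rh, 375 nM pre-mixing / Dosing: 7.94 µM single dose, 0.794% DMSO / Times: enzyme-compound preincubation 30 min, then probe labeling 45 min, 25 °C / Technique: fluorescence polarization (mP), excitation 525 nm, emission 598 nm / Replication: singlicate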
Autophagy mod: modulators of autophagy | calls only at 10 µM (by protocol) | MEF GFP-LC3 puncta imaging; test concentration mostly 10 µM | hit rate 0.98% among 190,000;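 active = percentage of spot-positive cells more than 3 SD above its plate mean, without a fluorescence outlier flag or 80% toxicity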;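 note: spot-positive cell cutoff set from DMSO-treated cells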
PKD1 kinase inh: PKD1 (human) kinase inhibition | Q15139 | PKD1 kinase fluorescence polarization assay | inhibition, % (concentration not given with the values) | hit rate 0.056% among 200,000; in the data active = inhibition above about 50%
Arbovirus inh: arbovirus infection inhibition. hit rate 0.37% among 200,000. AID 1251. arbovirus infection cell-based antiviral screen. inhibition, % at 10 µM; in the data active = inhibition above about 30%
Insulin prom inh: TRM-6 insulin promoter activity inhibition; hit rate 0.9% among 130,000; inhibition, % at 2 µM; TRM-6 cells, insulin promoter-eGFP reporter, imaging; reporter expression induced with tamoxifen;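 active = inhibition above the mean plus 3 SD, with well images judged a real hit on visual review, cut at about 60% in these data, passing the limit was not always enough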
Insulin prom up: MIN6 insulin promoter up-regulation. hit rate 0.3% among 190,000. MIN6 insulin promoter-GFP reporter, high-content imaging; stronger effect = higher value. AID 1625. z-score at 5 µM;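 active = z-score above 3 at 5 µM with at least 500 cells counted in the well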
Numbers without * were called inactive; i = inactive; . = no result shown; + = active, no number. Compounds with a hit are over-represented: about 2.1% of the library has one in this group of screens.

SMILES	RBBP9 inh	Autophagy mod	PKD1 kinase inh	Arbovirus inh	Insulin prom inh	Insulin prom up
COCCn1c(SC(C)C(=O)Nc2ncc(Cl)cc2Cl)nc2ccccc21 (stereo not given)	-7	i	1	31*	-40	-0.58
CC(CCc1ccccc1)NC(=O)C1CCCN(C(=O)c2cc3sccc3n2C)C1 (stereo not given)	-6	i	0	-8	.	0.44
O=c1c(N2CCOCC2)c(N2CCOCC2)c1=O	3	.	.	.	.	3*
CCN(CC)CCOC(=O)c1ccc(Cl)cc1	-14	i	-1	14	-25	0.34
Cc1cc(NC(=O)/C(C#N)=C/c2ccc(-c3cccc(C(F)(F)F)c3)o2)n(-c2ccccc2)n1	0	i	-4	-1	.	-0.19
CC(C)(CO)CNC(=O)CC1C(=O)NCCN1CC(c1ccccc1)c1ccccc1 (stereo not given)	-1	i	-3	32*	.	0.06
CC(OC(=O)CCC(=O)c1cccs1)C(=O)Nc1ccc(Cl)cn1 (stereo not given)	-4	i	-5	-1	.	-0.34
CCOC(=O)c1c(C)nc(-c2ccccc2)nc1NC(=O)CC	0	i	-12	3	71*	2.9
CCCC(C)NC(=O)CSc1nnc2ccccn12 (stereo not given)	-1	i	-10	16	-100	0.04
Cc1ccc2sc(NNC(=O)c3cc(=O)c4ccccc4o3)nc2c1C	-10	i	0	-17	.	-0.18
O=C1NC(CCc2ccccc2)C(=O)N1CCOc1ccccc1 (stereo not given)	0	i	4	8	.	-0.25
Cc1cccc2c1NC(=O)/C2=C\C(=O)c1cccs1	5	i	4	8	67*	.
COc1ccc(CN(C)C2CCCCC2)cc1	-3	i	-2	1	-30	-0.52
Oc1ccc(-c2nc3ccccc3s2)c(O)c1	-10	.	.	.	.	-0.07
CC(C)n1c(=S)[nH]c2ccccc2c1=O	1	i	1	-6	35	-0.09
Nc1ccccc1-c1nnn(CC(=O)N2CCCc3ccccc32)n1	-5	+	-2	-18	-13	.
COc1ccc(/C=C(\C#N)c2nc3ccc(C)cc3[nH]2)cc1Oc1ccc(C(F)(F)F)cc1[N+](=O)[O-]	-4	+	4	-33	.	-0.8
Cc1cccc(CSCc2ccc(C(=O)NCC3CCCO3)o2)c1 (stereo not given)	1	i	3	0	-27	-0.49
CC(NC(=O)Nc1ncccn1)(C(F)(F)F)C(F)(F)F	-8	i	0	7	23	0.27
Cc1[nH]c2ccccc2c1C(C[N+](=O)[O-])c1cccc(O)c1 (stereo not given)	-5	i	2	9	-7	-0.47
C=CCN1C(=O)/C(=C/c2ccc(N(C)C)cc2)S/C1=N\c1nnc(CC)s1	-8	+	-9	-24	-163	.
CCCCCC(=O)N/N=C/c1ccc(N(C)C)cc1	9	i	-5	3	3	-0.01
O=C(Nc1cccc(OC(=O)c2cccnc2)c1)c1cccnc1	-6	i	-5	6	50	-0.59
CCN1C(=O)/C(=C2\C=Cc3cc(C)ccc3N2CC)OC1=S	-6	+	-8	1	11	0.45
O=C(CS(=O)(=O)c1ccccc1)Nc1nc(-c2ccc(F)cc2)cs1	-28	i	-7	4	75*	-0.21
SMILES	RBBP9 inh	Autophagy mod	PKD1 kinase inh	Arbovirus inh	Insulin prom inh	Insulin prom up
CCCCNC(=S)N(C)/N=C/c1c(C)[nH]c2ccccc12	-9	+	0	-11	-108	0.81
Cc1ccc(-c2nnc(-c3ccc(NC(=O)Cc4cccs4)cc3)o2)cc1	-6	+	-9	-34	.	-0.85
OC(COc1cccc2ccccc12)CN1CCN(c2ccccc2Cl)CC1 (stereo not given)	-3	.	.	.	.	3.5*
CCOCC(=O)Nc1nc2ccccc2s1	11	i	0	-1	54	.
CC1Cc2ccccc2N1C(=O)CSc1nc2ccccc2s1 (stereo not given)	2	i	-7	-5	.	-0.44
COc1ccc2nc(C)cc(SCC(=O)N/N=C/c3c(OC)ccc4ccccc34)c2c1	5	i	-3	-11	30	-0.07
CCOC(=O)c1ccccc1Nc1cn(C(C)=O)c2ccccc12	-4	+	4	-21	24	.
Cc1cccc(-n2ncc3c(Nc4c(C)n(C)n(-c5ccccc5)c4=O)ncnc32)c1	-6	i	-7	2	100*	0.42
Cc1cccc(C2C3=C(Nc4[nH]n(-c5ccccc5)c(=O)c42)c2ccccc2C3=O)c1 (stereo not given)	-2	+	-6	22	-24	-4.1
CCOc1nc(NC(=O)NS(=O)(=O)Oc2cccc(Cl)c2)nc(-c2ccccc2)n1	1	i	0	-3	78*	-0.28
